According to ChEMBL document CHEMBL1130418, “Synthesis and evaluation of 6-(dibromomethyl)-5-nitropyrimidines as potential antitumor agents” (J Med Chem, 1997):

Experiments:
Mus musculus [1] = organism: Mus musculus; assay: The initial growth rate of cells in the presence at the screen concentration 100 mM in leukemic cells (L1210) of mice; type: functional
Mus musculus [2] = organism: Mus musculus; assay: The concentration required to decrease the estimate of the minimum fraction of leukemic cells (L1210) of mice that survived treatment to 50%. * indicates cell proliferation was not slowed down at screen concentration 100 mM; type: functional, organism-based
Summary of the method: (§1)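 Surviving-fraction estimate in L1210 suspension cultures (Fischer's medium) counted daily over 3 days across compound concentrations. The exponential part of each growth curve was extrapolated back to zero time, and the intercept was expressed as a percentage of the initial cell number. The value is the concentration that lowers this minimum surviving fraction to 50%.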

Mus musculus [3] = organism: Mus musculus; assay: Concentration required to decrease the growth rate to 50% of control; cell proliferation was not slowed down at screen concentration 100 mM; type: functional, organism-based
Summary of the method: (§2)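 Antiproliferative assay in L1210 murine leukemia or H.Ep.2 human epidermoid carcinoma cells. Cells were counted over time with compound present. Growth rate is the slope of log cell number versus time as a percentage of the control slope. IC50 is the concentration that lowers the growth rate to 50% of control. Values are usually the mean of two concentration–response determinations.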

Mus musculus [4] = organism: Mus musculus; assay: The concentration required to decrease the estimate of the minimum fraction of leukemic cells (L1210) of mice that survived treatment to 50%; type: functional, organism-based; summary of the method: as §1
HEp-2 [5] = assay: The initial growth rate of cells in the presence at the screen concentration 100 mM in human epidermoid carcinoma cells (H.Ep.2); type: functional
Summary of the method: (§3)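 H.Ep.2 monolayers were seeded at 2×10^4 cells per flask and switched after 1 day to medium containing compound at the single screen concentration. Duplicate flasks were counted on days 1, 2 and 4. The initial slope of log cell number versus time is given as a percentage of the untreated control slope.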

Mus musculus [6] = organism: Mus musculus; assay: Concentration required to decrease the growth rate to 50% of control; type: functional, organism-based; summary of the method: as §2
Mus musculus [7] = assay: Percent treated to untreated control was measured on Leukemia-bearing mice at the dose of 25 mg/kg; type: functional
HEp-2 [8] = assay: The concentration required to decrease the estimate of the minimum fraction of human epidermoid carcinoma cells that survived treatment to 50% (H.Ep.2); type: functional, cell-based
Summary of the method: (§4)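 Surviving fraction in H.Ep.2 monolayers exposed to compound from day 1 after seeding, with duplicate flasks counted on days 1, 2 and 4. The exponential growth curve was back-extrapolated to zero time, and the intercept was expressed as a percentage of initial cells. The value is the concentration that lowers this minimum surviving fraction to 50%.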

HEp-2 [9] = assay: Concentration required to decrease the growth rate to 50% of control on H.Ep.2 cells.; type: functional, cell-based; conditions: Homo sapiens
Mus musculus [10] = assay: Percent treated to untreated control was measured on Leukemia-bearing mice at the dose of 50 mg/kg; type: functional
Summary of the method: (§5)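 Mice were inoculated with P388 leukemia cells, and compound was injected once daily on days 1–5 after inoculation at doses of 200 down to 6.25 mg/kg/injection. T/C% is the life span of treated mice divided by that of untreated tumor-bearing control mice, ×100.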

Mus musculus [11] = assay: Percent treated to untreated control was measured on Leukemia-bearing mice at the dose of 100 mg/kg; type: functional; summary of the method: as §5
Mus musculus [12] = organism: Mus musculus; assay: The initial growth rate of cells in the presence at the screen concentration 10 mM in leukemic cells (L1210) of mice; type: functional
Mus musculus [13] = organism: Mus musculus; assay: The concentration required to decrease the estimate of the minimum fraction of leukemic cells (L1210) of mice that survived treatment to 50%; cell proliferation was not slowed down at screen concentration 100 mM; type: functional; summary of the method: as §1
HEp-2 [14] = assay: Concentration required to decrease the growth rate to 50% of control on H.Ep.2 cells; cell proliferation was not slowed at the screen concentration 100 mM; type: functional, cell-based, Homo sapiens
HEp-2 [15] = assay: The concentration required to decrease the estimate of the minimum fraction of human epidermoid carcinoma cells that survived treatment to 50% (H.Ep.2); cell proliferation was not slowed down at screen concentration 100 mM; type: functional, cell-based; summary of the method: as §4
Mus musculus [16] = organism: Mus musculus; assay: The concentration required to decrease the estimate of the minimum fraction of leukemic cells of mice that survived treatment to 50%; no evidence of surviving cell; type: functional, organism-based
Summary of the method: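 Minimum surviving fraction was estimated by back-extrapolating the exponential portion of treated-cell growth curves to zero time, as a percentage of the initial cell number. The value is the concentration that lowers this to 50%.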

Mus musculus [17] = organism: Mus musculus; assay: The concentration required to decrease the estimate of the minimum fraction of leukemic cells of mice that survived treatment to 50% (L1210); no evidence of survivin cell
HEp-2 [18] = assay: The initial growth rate of cells in the presence at the screen concentration 10 mM in human epidermoid carcinoma cells (H.Ep.2); type: functional; summary of the method: as §3
Mus musculus [19] = assay: Percent treated to untreated control was measured on Leukemia-bearing mice at the dose of 12.5 mg/kg; type: functional; summary of the method: as §5
Mus musculus [20] = assay: Percent treated to untreated control was measured on Leukemia-bearing mice at the dose of 6.25 mg/kg; type: functional; summary of the method: as §5
Mus musculus [21] = organism: Mus musculus; assay: The concentration required to decrease the estimate of the minimum fraction of leukemic cells (L1210) of mice that survived treatment to 50%; no evidence of surviving cell; type: functional, organism-based; summary of the method: as §1
HEp-2 [22] = assay: The concentration required to decrease the estimate of the minimum fraction of human epidermoid carcinoma cells that survived treatment to 50% (H.Ep.2); cell proliferation was not slowed at the screen concentration 100 mM; type: functional, cell-based; summary of the method: as §4
Mus musculus [23] = organism: Mus musculus; assay: Concentration required to decrease the growth rate to 50% of control; cell proliferation was not slowed at the screen concentration 100 mM; type: functional, organism-based; summary of the method: as §2
Mus musculus [24] = organism: Mus musculus; assay: The concentration required to decrease the estimate of the minimum fraction of leukemic cells (L1210) of mice that survived treatment to 50%; cell proliferation was not slowed at the screen concentration 100 mM; type: functional; summary of the method: as §1
Mus musculus [25] = organism: Mus musculus; assay: The concentration required to decrease the estimate of the minimum fraction of leukemic cells (L1210) of mice that survived treatment to 50%. * indicates cell proliferation was not slowed down at screen concentration 10 mM; type: functional; summary of the method: as §1
Mus musculus [26] = organism: Mus musculus; assay: Concentration required to decrease the growth rate to 50% of control; cell proliferation was not slowed down at screen concentration 10 mM; type: functional, organism-based; summary of the method: as §2
Mus musculus [27] = organism: Mus musculus; assay: Concentration required to decrease the growth rate to 50% of control.; cell proliferation was not slowed down at screen concentration 10 mM; type: functional, organism-based; summary of the method: as §2

Compound | Control (Mus musculus [1]) | IC50 (Mus musculus [4]) | Control (HEp-2 [5]) | IC50 (Mus musculus [6]) | further results
Cc1nc(Cl)nc(Cl)c1[N+](=O)[O-] | 104% |  |  |  | IC50 (Mus musculus [2]): Cell proliferation not slowed; IC50 (Mus musculus [3]): Cell proliferation not slowed
CCN(CC)c1nc(OC)nc(C(Br)Br)c1[N+](=O)[O-] | 0% | 5.6 µM | 0% | 5.8 µM | 
COc1nc(C(Br)Br)c([N+](=O)[O-])c(N2CCOCC2)n1 | 0% | 0.56 µM | 0% | 0.32 µM | T/C (Mus musculus [7]): 109%; IC50 (HEp-2 [8]): 2.8 µM; IC50 (HEp-2 [9]): 1.6 µM; T/C (Mus musculus [10]): 101%; T/C (Mus musculus [11]): 87%
COc1nc(C(Br)Br)c([N+](=O)[O-])c(N2CCCC2)n1 |  | 1 µM |  | 0.9 µM | Control (Mus musculus [12]): 0%
COc1nc(CO)c([N+](=O)[O-])c(N2CCOCC2)n1 | 100% |  | 100% |  | IC50 (Mus musculus [13]): Cell proliferation not slowed; IC50 (HEp-2 [14]): Cell proliferation not slowed; IC50 (HEp-2 [15]): Cell proliferation not slowed; IC50 (Mus musculus [3]): Cell proliferation not slowed
CCOc1nc(OCC)c([N+](=O)[O-])c(C(Br)Br)n1 | 0% |  |  | 7.2 µM | IC50 (Mus musculus [16]): Not Active
CCOc1nc(C(Br)Br)c([N+](=O)[O-])c(N2CCOCC2)n1 | 13% |  |  | 3.6 µM | IC50 (Mus musculus [17]): Not Active
CNc1nc(OC)nc(C(Br)Br)c1[N+](=O)[O-] | 0% | 2 µM | 0% | 2.3 µM | 
COc1nc(C(Br)Br)c([N+](=O)[O-])c(N2CCCCC2)n1 |  | 1.8 µM |  | 0.54 µM | Control (Mus musculus [12]): 0%; Control (HEp-2 [18]): 36%
COc1nc(N)c([N+](=O)[O-])c(C(Br)Br)n1 | 0% |  | 0% | 2 µM | T/C (Mus musculus [7]): 91%; T/C (Mus musculus [19]): 100%; T/C (Mus musculus [20]): 104%; IC50 (HEp-2 [8]): 3.3 µM; IC50 (Mus musculus [21]): Not Active; IC50 (HEp-2 [9]): 1.6 µM
COc1nc(C)c([N+](=O)[O-])c(OC)n1 | 104% |  | 90% |  | IC50 (HEp-2 [14]): Cell proliferation not slowed; IC50 (HEp-2 [22]): Cell proliferation not slowed; IC50 (Mus musculus [23]): Cell proliferation not slowed; IC50 (Mus musculus [24]): Cell proliferation not slowed
COc1nc(OC)c([N+](=O)[O-])c(C(Br)Br)n1 | 0% |  | 0% | 1.9 µM | IC50 (Mus musculus [16]): Not Active; IC50 (HEp-2 [8]): 2.7 µM; IC50 (HEp-2 [9]): 2.5 µM
COc1nc(C=P(c2ccccc2)(c2ccccc2)c2ccccc2)c([N+](=O)[O-])c(OC)n1 |  |  |  |  | IC50 (Mus musculus [25]): Cell proliferation not slowed; Control (Mus musculus [12]): 93%; IC50 (Mus musculus [26]): Cell proliferation not slowed
COc1nc(/C=C\N(C)C)c([N+](=O)[O-])c(OC)n1 |  |  |  |  | IC50 (Mus musculus [25]): Cell proliferation not slowed; Control (Mus musculus [12]): 87%; IC50 (Mus musculus [27]): Cell proliferation not slowed
COc1nc(CBr)c([N+](=O)[O-])c(OC)n1 | 0% | 25 µM | 0% | 8 µM | 
COc1nc(C=O)c([N+](=O)[O-])c(N(C)C)n1 | 0% | 12 µM |  | 5.9 µM | 
CCCOc1nc(C(Br)Br)c([N+](=O)[O-])c(N2CCOCC2)n1 |  | 6.1 µM |  | 2.3 µM | Control (Mus musculus [12]): 13%
